# Screening results deposited in PubChem BioAssay by several laboratories.
# Mdm2-MdmX inh: disrupts the human Mdm2-MdmX interaction | SaOS-2 split-luciferase Mdm2/MdmX complementation, luminescence | AID 485346 | 3% of 330,000 active | O15151+Q00987 | inhibition, % at 8 µM;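 active = inhibition of at least 50% at 8 µM in the primary screen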
# CSC inhib: blocks cancer stem cells; inhibition, % at 7.5 µM; AID 2717; cancer stem cell-like cells viability, luminescence; 1.1% of 300,000 active; in the data active = inhibition above about 75%; inconclusive = no clear call, values can overlap the other calls; tested in HMLE shEcad cells
# Calb FLC: C. albicans growth modulation with fluconazole; C. albicans CaCi-2 (fluconazole-resistant clinical isolate) + fluconazole, Alamar Blue growth, 48 h; growth inhibition, % (test concentration not listed); 0.57% of 300,000 active; AID 1979;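 active = growth inhibition above about 58% in most replicates, limit read from the data, passing the limit was not always enough; inconclusive = exactly half the replicates above a set limit; inactive = most replicates below a set limit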;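 note: all wells also contain fluconazole at 8 µg/ml as a sub-toxic cotreatment; 0% = median of DMSO wells and 100% = median of geldanamycin control wells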
# SKKanGAS inh: blocks kanamycin growth of S. pyogenes SKKanGAS strain | BacTiter-Glo, 6 h | inhibition, % at 7.5 µM | 1.3% of 300,000 active;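 active = mean replicate score, as percent of positive control median, at least 50; inconclusive = mean below 50 but one replicate at or above 50; inactive = mean and every replicate below 50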;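 note: strain carries kanamycin resistance gene driven by streptokinase promoter and grows in 40 µg/ml kanamycin; loss of luminescence reflects streptokinase promoter inhibition or plain growth inhibition; 0% = median of DMSO wells and 100% = positive control at its reference dose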
# T cruzi inh: T. cruzi replication inhibition | AID 1885 | T. cruzi beta-gal in NIH3T3, luminescence, 90 h | inhibition, % (no concentration beside the values) | 1.4% of 300,000 active;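 active = mean inhibition across valid replicates above about 55%, limit read from the data; inconclusive = mean below that limit but half or more replicates reach it; inactive = mean below it, under half of replicates reach it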;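 note: signal also drops with host cell toxicity which is not excluded here; 0% = plate median of DMSO wells and 100% = zero luminescence signal; higher percent means less beta-gal luminescence so fewer parasites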
#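 Assay system: NIH/3T3 fibroblasts plus reporter T. cruzi. Amount: NIH/3T3 cells, 5,000 per well. Buffer or medium: DMEM, 2% fetal bovine serum. Doses: compound pinned at 50 nL/well, DMSO. Schedule: ≥90 h infection period, 3 h prior cell attachment. Signal: luminescent β-galactosidase signal after 60 min lysis. Read-out: parasite load inhibition, %.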
# Beta apoptosis: blocks beta cell apoptosis; INS-1E cytokine-induced death, ATP luminescence, 48 h; percent of positive-control rescue, neutral wells zero; protection from apoptosis, % (concentration not given with the values); 0.8% of 300,000 active; AID 435005;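 active = Every replicate reaches about 75%, or at least half do and their mean reaches it too, limit read from the data; inconclusive = At least half of replicates reach the limit but their mean does not; inactive = Under half of replicates reach the limit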;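 note: 0% = cytokine-treated negative control wells and 100% = positive control rescue; higher means more ATP so stronger rescue from cytokine killing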
# Mdm2-MdmX conf: confirmation of human Mdm2/MdmX interaction inhibitors; shares compounds with Mdm2-MdmX inh; Mdm2-MdmX binding, luminescent assay; inhibition, % at 8 µM; 55% of 10,000 active; in the data active = inhibition above about 40%
# FLuc counter: counter-screen for Mdm2/MdmX inhibitors: full-length luciferase. shares compounds with Mdm2-MdmX inh. SaOS-2 full-length luciferase counterscreen, luminescence. inhibition, % at 8 µM. 77% of 6,200 active. AID 504607;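 active = mean inhibition at 8 µM reaching about 37%, which flags the compound as non-specific, limit read from the data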;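 note: p53-null SaOS-2 cells with luciferase driven by a doxycycline-inducible promoter; compound on cells about two nights before reading with doxycycline added after day one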
# The depositor's hits bear a star; ? = inconclusive; . = no result given. This is a sample that favours compounds with a hit; in the whole collection about 5.7% have one here.
SMILES,Mdm2-MdmX inh,CSC inhib,Calb FLC,SKKanGAS inh,T cruzi inh,Beta apoptosis,Mdm2-MdmX conf,FLuc counter
COc1ccccc1NC(=O)C(C)OC(=O)CCNS(=O)(=O)c1cccc(C(F)(F)F)c1 (configuration not stated),25,.,.,.,.,-4,.,.
COCc1ccc(O)c2ncccc12,60*,26,-1,61*,44,91*,36,59*
CCCn1c(=O)c(C(=O)NCCc2ccccc2)c(O)c2ccccc21,-14,38,-12,9,-6,2,.,.
COC(=O)c1cnc(Oc2ccc(NC(=O)NC(=O)c3c(F)cccc3F)cc2)cc1C(F)(F)F,13,5,-11,3,-9,0,.,.
CC1(C)Cc2c(c(N3CCOCC3)nc3sc4c(NN)ncnc4c23)CS1,61*,87*,-8,17,27,81*,12,.
COc1ccccc1C(=O)NC(CCSC)C(=O)NCc1ccccn1 (configuration not stated),-6,-12,4,-1,3,-1,.,.
CCCc1nc2oc3c(Cl)ncnc3c2c2c1CCCC2,100*,2,3,53*,3,-8,12,.
COc1ccccc1C/C(N)=N/OC(=O)c1cccc([N+](=O)[O-])c1C,57*,-3,-6,19,21,12,36,102*
CCOc1ccc(OCCC(=O)OCC(=O)Nc2ccc3c(c2)OCCO3)cc1,-3,-10,0,10,-1,-2,.,.
Cc1ccc(S(=O)(=O)CC2CSc3nc(N)cc(=O)n32)cc1 (configuration not stated),0,-6,3,3,-7,-7,.,.
COC(=O)c1ccc(/C=C2/SC(=S)N(CCCC(=O)Nc3ccc(O)cc3)C2=O)cc1,100*,18,13,23,9,-25,55*,5
O=C(Nc1cccc(C(F)(F)F)c1)C1=CC=CN2CCS(=O)(=O)N=C12,13,.,.,.,.,4,.,.
Cc1cccc(C(=O)NCC(=O)N2CCC2)c1,-7,.,.,.,.,-6,.,.
O=c1cc(N2CCN(c3ccccc3)CC2)[nH]c(=O)n1C1CCCCC1,67*,49,-9,-3,-16,-28,66*,56*
COc1cccc(NC(=O)CSc2nc3ccccc3nc2N2CCCC2)c1,64*,3,-1,6,-4,-2,3,.
Cn1nnnc1Sc1ncnc2scc(-c3ccc[nH]3)c12,69*,41,.,.,.,-61,47*,29
CC(C)N(C(=O)[C@H]1C[C@H](CC(=O)NCc2cccc(C(F)(F)F)c2)C(=O)N2CCc3c([nH]c4ccc(Cl)cc34)[C@]12C)C(C)C,95*,.,.,.,.,.,40*,81*
O=C(c1cc(Cl)ccc1Cl)N1CCN(c2ccccn2)CC1,11,8,-17,7,-2,9,.,.
Cc1ccc(S(=O)(=O)c2c(C)nn(C(C)(C)C)c2OC(=O)c2ccco2)cc1,9,-1,32,4,-38,-2,.,.
O=C(NCC1CCCO1)c1ccc(Br)s1 (configuration not stated),10,-1,-5,2,-1,-4,.,.
C=CCn1c(SCC(=O)c2ccc(O)c(O)c2)nnc1-c1ccccc1OC,1,-9,-26,-1,-12,-7,.,.
CCOC(=O)c1sc(=S)n(-c2ccccc2Cl)c1C,8,7,25,-6,.,-3,.,.
CC(C)Oc1ccc(C(CCN)C2CCCCC2)cc1 (configuration not stated),88*,31,3,1,33,91*,42*,65*
CC1(c2nnc(-c3ccccc3)o2)CC(c2ccc([N+](=O)[O-])cc2)=NO1 (configuration not stated),49,1,-15,-2,11,-13,.,.
